Experimental data taken from ChEMBL document CHEMBL3525906, “A comprehensive assessment of repaglinide metabolic pathways: impact of choice of in vitro system and relative enzyme contribution to in vitro clearance” (Drug Metab Dispos, 2012).

Tests used:
[1] = tested on: Liver microsome; assay: Drug metabolism in human liver microsomes assessed as 2-despiperidyl-2-(5-carboxypentylamine) repaglinide formation by LC-MS/MS method; format: ADME
[2] = species: Homo sapiens; assay: Drug metabolism in human patient assessed as fold change in metabolite M2/M1 AUC ratio at 0.25 mg co-treated with gemfibrozil on various time intervals relative to gemfibrozil non-treated patient; format: ADME, organism-based; settings: in vivo
[3] = species: Homo sapiens; assay: Drug metabolism in variable SLCO1B1 genotype containing human patient assessed as fold change in metabolite M2/M1 AUC ratio at 0.25 mg co-treated with gemfibrozil relative to gemfibrozil non-treated patient; format: ADME, organism-based; settings: in vivo
[4] = Unbound intrinsic clearance in human hepatic S9 fraction assessed as glucuronide formation measured per mg of protein at 0.5 to 150 uM by LC-MS/MS method; format: ADME, tissue-based, Liver; settings: s9, 150 µM
[5] = species: Homo sapiens; assay: Drug metabolism in human patient assessed as fold change in metabolite M2/M4 AUC ratio at 0.25 mg co-treated with telithromycin relative to telithromycin non-treated patient; format: ADME, organism-based; settings: in vivo
[6] = molecular target: Cytochrome P450 3A5 (Homo sapiens, UniProt P20815); assay: Activity of human recombinant CYP3A5 expressed in insect cells assessed as enzyme-mediated 3'-hydroxy repaglinide formation by LC-MS/MS method; format: ADME
Method in brief: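 Recombinant P450 (CYP2C8 50, CYP3A4 30, CYP3A5 100; units not given) incubated 10 min at 37°C with repaglinide (8 concentrations, 0.5–150 μM) in 0.1 M phosphate pH 7.4, 10 mM MgCl2, NADPH-regenerating system (1 mM NADP+, isocitrate/isocitrate dehydrogenase). Quenched with ice-cold methanol plus indomethacin internal standard. M1, M2, M4 quantified by LC-MS/MS against authentic standards. Michaelis-Menten fit; mean ± SD, n=3.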

[7] = tested on: Liver microsome; assay: Drug metabolism in human liver microsomes assessed as 3'-hydroxy repaglinide formation by LC-MS/MS method; format: ADME
[8] = Fraction metabolism via UGT in human liver microsomes; format: ADME
[9] = Fraction metabolism via UGT in human hepatic S9 fraction; format: ADME, Liver
[10] = species: Homo sapiens; assay: Ratio of AUC in human patient at 0.25 mg to AUC in human patient at 0.25 mg co-treated with telithromycin and montelukast; format: ADME, organism-based; settings: in vivo
[11] = tested on: Liver microsome; assay: Unbound intrinsic clearance in human liver microsomes assessed as 2-despiperidyl-2-(5-carboxypentylamine) repaglinide formation measured per mg of protein at 0.5 to 150 uM by LC-MS/MS method; format: ADME
Method in brief: (§1)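 Pooled HLM, 0.3 mg/ml, in 0.1 M phosphate pH 7.4 with 10 mM MgCl2 and NADPH regenerating system. Repaglinide at 8 levels, 0.5-150 μM; 37°C, 10 min. Metabolites by LC-MS/MS against authentic standards; fu_inc 0.85. Duplicates on three occasions.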

[12] = tested on: Liver microsome; assay: Unbound intrinsic clearance in human liver microsomes assessed as 2-despiperidyl-2-amino repaglinide formation measured per mg of protein at 0.5 to 150 uM by LC-MS/MS method; format: ADME; method in brief: as §1
[13] = Drug metabolism in human hepatic S9 fraction assessed as 2-despiperidyl-2-amino repaglinide formation measured per mg of protein at 0.5 to 150 uM by LC-MS/MS method; format: ADME, Liver; settings: s9, 150 µM
[14] = tested on: Hepatocyte; assay: Unbound intrinsic clearance in human hepatocytes assessed as 2-despiperidyl-2-(5-carboxypentylamine) repaglinide formation measured per 10^6 cells at 0.5 to 150 uM by LC-MS/MS method; format: ADME, cell-based
[15] = molecular target: T1, Cytochrome P450 3A4 (Homo sapiens, UniProt P08684); assay: Unbound intrinsic clearance in human recombinant CYP3A4 expressed in insect cells assessed as enzyme-mediated 3'-hydroxy repaglinide formation per nanomole of protein at 0.5 to 150 uM by LC-MS/MS method; format: ADME
[16] = molecular target: T2, Cytochrome P450 2C8 (Homo sapiens, UniProt P10632); assay: Fraction metabolism via CYP2C8 in human hepatic S9 fraction; format: ADME, Liver
T2 sequence (P10632 whole entry): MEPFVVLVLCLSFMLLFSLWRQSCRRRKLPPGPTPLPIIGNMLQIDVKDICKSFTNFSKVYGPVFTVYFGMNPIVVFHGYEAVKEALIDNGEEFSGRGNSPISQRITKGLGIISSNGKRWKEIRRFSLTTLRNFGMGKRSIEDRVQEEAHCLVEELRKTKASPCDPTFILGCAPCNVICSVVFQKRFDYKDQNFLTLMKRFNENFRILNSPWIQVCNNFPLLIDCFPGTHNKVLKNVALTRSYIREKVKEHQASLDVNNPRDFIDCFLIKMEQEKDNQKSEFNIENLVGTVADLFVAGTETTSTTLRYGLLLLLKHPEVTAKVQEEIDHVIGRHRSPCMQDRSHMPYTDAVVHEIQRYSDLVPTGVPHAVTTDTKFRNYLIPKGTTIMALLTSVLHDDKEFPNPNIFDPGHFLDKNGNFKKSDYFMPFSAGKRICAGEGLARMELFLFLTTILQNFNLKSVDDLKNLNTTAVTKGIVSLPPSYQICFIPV

[17] = molecular target: T1, Cytochrome P450 3A4; assay: Fraction metabolism via CYP3A4 in human hepatic S9 fraction; format: ADME, Liver
[18] = species: Homo sapiens; assay: Drug metabolism in variable SLCO1B1 genotype containing human patient assessed as fold change in metabolite M2/M4 AUC ratio at 0.25 mg co-treated with gemfibrozil relative to gemfibrozil non-treated patient; format: ADME, organism-based; settings: in vivo
[19] = Drug metabolism in human hepatic S9 fraction assessed as 3'-hydroxy repaglinide formation measured per mg of protein at 0.5 to 150 uM by LC-MS/MS method; format: ADME, Liver; settings: s9, 150 µM
[20] = tested on: Hepatocyte; assay: Drug metabolism in human hepatocytes assessed as 2-despiperidyl-2-(5-carboxypentylamine) repaglinide formation measured per 10^6 cells at 0.5 to 150 uM by LC-MS/MS method; format: ADME, cell-based
[21] = Fraction metabolism via UGT in human hepatocytes; format: ADME, cell-based, Hepatocyte
[22] = Drug metabolism in human hepatic S9 fraction assessed as 2-despiperidyl-2-(5-carboxypentylamine) repaglinide formation measured per mg of protein at 0.5 to 150 uM by LC-MS/MS method; format: ADME, Liver; settings: s9, 150 µM
[23] = molecular target: T2, Cytochrome P450 2C8; assay: Unbound intrinsic clearance in human recombinant CYP2C8 expressed in insect cells assessed as enzyme-mediated 2-despiperidyl-2-amino repaglinide formation per nanomole of protein at 0.5 to 150 uM by LC-MS/MS method; format: ADME
[24] = tested on: Liver microsome; assay: Drug metabolism in human liver microsomes assessed as 2-despiperidyl-2-amino repaglinide formation by LC-MS/MS method; format: ADME
[25] = tested on: Liver microsome; assay: Drug metabolism in human liver microsomes assessed as glucuronide formation measured per mg of protein at 0.5 to 150 uM by LC-MS/MS method; format: ADME
[26] = tested on: Liver microsome; assay: Drug metabolism in human liver microsomes assessed as 2-despiperidyl-2-amino repaglinide formation measured per mg of protein at 0.5 to 150 uM by LC-MS/MS method; format: ADME
[27] = species: Homo sapiens; assay: Ratio of AUC in variable OATP1B1 genotype human patient at 0.25 mg to AUC in ariable OATP1B1 genotype human patient at 0.25 mg co-treated with gemfibrozil on various time intervals; format: ADME, organism-based; settings: in vivo
[28] = molecular target: T2, Cytochrome P450 2C8; assay: Fraction metabolism via CYP2C8 in human hepatocytes; format: ADME, cell-based, Hepatocyte
[29] = Drug metabolism in human hepatic S9 fraction assessed as 3'-hydroxy repaglinide formation by LC-MS/MS method; format: ADME, Liver
[30] = species: Homo sapiens; assay: Drug metabolism in human patient assessed as fold change in metabolite M2/M4 AUC ratio at 0.25 mg co-treated with telithromycin and montelukast relative to telithromycin and montelukast non-treated patient; format: ADME, organism-based; settings: in vivo

T1 sequence (P08684 whole entry): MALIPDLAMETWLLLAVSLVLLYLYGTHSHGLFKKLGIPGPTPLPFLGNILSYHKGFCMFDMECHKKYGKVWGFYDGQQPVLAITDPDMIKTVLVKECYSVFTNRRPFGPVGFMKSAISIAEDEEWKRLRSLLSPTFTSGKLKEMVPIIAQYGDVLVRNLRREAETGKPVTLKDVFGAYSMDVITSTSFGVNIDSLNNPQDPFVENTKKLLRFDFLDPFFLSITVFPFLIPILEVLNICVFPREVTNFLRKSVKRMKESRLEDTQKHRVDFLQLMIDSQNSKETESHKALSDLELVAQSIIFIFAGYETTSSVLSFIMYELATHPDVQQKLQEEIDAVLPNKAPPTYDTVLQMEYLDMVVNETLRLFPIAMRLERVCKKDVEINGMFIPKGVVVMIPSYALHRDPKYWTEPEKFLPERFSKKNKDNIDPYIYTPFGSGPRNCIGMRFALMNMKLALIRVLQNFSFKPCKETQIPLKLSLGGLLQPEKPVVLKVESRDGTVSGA
Sequence of Cytochrome P450 3A5 (P20815 whole entry): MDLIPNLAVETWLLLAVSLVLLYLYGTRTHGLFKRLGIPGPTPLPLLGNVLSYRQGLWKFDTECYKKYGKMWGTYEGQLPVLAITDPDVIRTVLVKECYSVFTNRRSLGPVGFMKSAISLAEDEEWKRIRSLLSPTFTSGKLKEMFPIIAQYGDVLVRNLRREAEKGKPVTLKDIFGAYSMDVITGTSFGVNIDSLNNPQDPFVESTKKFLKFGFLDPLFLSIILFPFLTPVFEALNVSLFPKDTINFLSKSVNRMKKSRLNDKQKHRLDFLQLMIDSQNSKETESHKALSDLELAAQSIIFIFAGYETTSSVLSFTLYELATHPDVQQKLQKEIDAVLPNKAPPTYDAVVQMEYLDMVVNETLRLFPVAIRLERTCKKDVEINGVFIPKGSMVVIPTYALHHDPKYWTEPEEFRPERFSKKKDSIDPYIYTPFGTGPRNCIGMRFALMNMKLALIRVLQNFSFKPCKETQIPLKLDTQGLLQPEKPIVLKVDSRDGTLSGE

Km [1]: 24 µM
fold change (FC) [2]: 0.39
fold change (FC) [3]: 0.38
CL free [4]: 1.8 µL/min/mg
fold change (FC) [5]: 0.8
Km [6]: ≥ 150 µM
Km [7]: 9 µM
Fm [8]: 0.19
Fm [9]: 0.2
Ratio [10]: 1.9
CL free [11]: 1.4 µL/min/mg
CL free [12]: 4.1 µL/min/mg
Vmax [13]: 24 pmol/min/mg
CL free [14]: 3.3 uL/min/10^6cells
CL free [15]: 2 µL/min/nmol
Fm [16]: 0.41
Fm [17]: 0.39
fold change (FC) [18]: 6.4
Vmax [19]: 18 pmol/min/mg
Vmax [20]: 80 pmol/min/10^6cells
Fm [21]: 0.02
Vmax [22]: 94 pmol/min/mg
CL free [23]: 3.7 µL/min/nmol
Km [24]: 47 µM
Vmax [25]: 170 pmol/min/mg
Vmax [26]: 170 pmol/min/mg
Ratio [27]: 1
Fm [28]: 0.49
Km [29]: 13 µM
fold change (FC) [30]: 0.82
SMILES: CCOc1cc(CC(=O)N[C@@H](CC(C)C)c2ccccc2N2CCCCC2)ccc1C(=O)O [REPAGLINIDE]
